The text below walks through data of ChEMBL document CHEMBL1145514, “Single-dose oral amoxicillin or linezolid for prophylaxis of experimental endocarditis due to vancomycin-susceptible and vancomycin-resistant Enterococcus faecalis” (Antimicrob Agents Chemother, 2007).

The term MIC denotes the lowest concentration found to suppress growth. Lower therefore signals greater potency. The term Cmax denotes the highest concentration seen after dosing. For orientation: Tmax means the time from dosing to the highest level.

The subject of data set [1] is Enterococcus faecalis. Briefly: Antibacterial activity against vancomycin-susceptible Enterococcus faecalis JH2-2 after 24 hrs by broth macrodilution method. In kind it is functional.
Data set [2] deals with Enterococcus faecalis. Briefly: Antibacterial activity against vancomycin-resistant Enterococcus faecalis UCN41 after 24 hrs by broth macrodilution method. Format: functional.
Data set [3] relates to Enterococcus faecalis. Briefly: Antibacterial activity against vancomycin-susceptible Enterococcus faecalis 309 after 24 hrs by broth macrodilution method. In kind it is functional.
The test system of data set [4] is Enterococcus faecalis. Briefly: Antibacterial activity against vancomycin-susceptible Enterococcus faecalis 1209 after 24 hrs by broth macrodilution method. In kind it is functional.
Data set [5] is described as follows: Cmax in Enterococcus faecalis infected Wistar rat at single administration of 1 g, iv. The note with it: in vivo. Format: ADME, organism-based. Set-up: dose 1 g, route intravenous. In a few lines: (§1)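 Serum drug levels in rats receiving human-kinetics simulation by pump, measured in groups of three to five animals by agar diffusion bioassay with Bacillus subtilis ATCC 6633 as indicator; detection limit 1.76 mg/liter; linear standard curves. Values as means ± SD.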

The nature of data set [6]: Tmax in Enterococcus faecalis infected Wistar rat at single administration of 1 g, iv. In kind it is ADME, organism-based. The note with it: in vivo. In a few lines: as §1
The test system of data set [7] is Rattus norvegicus. Description: T>MIC in Enterococcus faecalis infected Wistar rat at single administration of 1 g, iv. The note with it: in vivo. Format: ADME, organism-based. An outline of the steps: as §1
The subject of data set [8] is Enterococcus faecalis. Briefly: Antibacterial activity against vancomycin-susceptible Enterococcus faecalis JH2-2 challenged with ID90 bacterial size inoculum in Wistar rat assessed as infection at single administration 1 g, iv. In kind it is functional, organism-based. An outline of the steps:
(§2)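 Female Wistar rats (180 to 200 g) with catheter-induced sterile aortic vegetations; 24 h after catheterization, groups of 10 received prophylaxis by pump at changing flow rates mimicking human serum kinetics; controls got i.v. saline. I.v. challenge at peak serum drug level with ID90 or 10 times ID90. Vegetations cultured 72 h after prophylaxis ended; sterile if no growth, detection limit ≥2 log10 CFU/g.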

Data set [9] concerns Enterococcus faecalis. Description: Antibacterial activity against vancomycin-resistant Enterococcus faecalis UCN41 challenged with ID90 bacterial size inoculum in Wistar rat assessed as infection at single administration of 1 g, iv. Format: functional, organism-based. In a few lines: as §2
Data set [10] is described as follows: Cmax in Enterococcus faecalis infected Wistar rat at single administration of 2 to 3 g, po. The note with it: in vivo. Format: ADME, organism-based. An outline of the steps:
(§3)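 Catheterized female Wistar rats received pump-controlled i.v. infusion at changing flow rates simulating human serum kinetics of the oral regimen. Serum drug levels were measured by agar diffusion bioassay in groups of 3–5 animals. Indicator organisms were B. subtilis ATCC 6633 for amoxicillin (detection limit 0.39 mg/liter) and S. aureus ATCC 29213 for linezolid (detection limit 3.12 mg/liter). Values are means ± SD.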

The nature of data set [11]: Tmax in Enterococcus faecalis infected Wistar rat at single administration of 2 to 3 g, po. Format: ADME, organism-based. The conditions noted are these: in vivo. In a few lines:
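Female Wistar rats (180-200 g) with catheter-induced sterile aortic vegetations; 24 h after catheterization, drug delivered by pump at changing flow rates to mimic human serum kinetics of a single 2-3 g oral dose. Serum levels in groups of 3-5 rats by agar diffusion bioassay (Bacillus subtilis ATCC 6633 indicator; detection limit 0.39 mg/liter); means ± SD.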

Data set [12] relates to Rattus norvegicus. Briefly: T>MIC in Enterococcus faecalis infected Wistar rat at single administration of 2 to 3 g, po. Format: ADME, organism-based. The note with it: in vivo. An outline of the steps:
as §3

Data set [13] deals with Enterococcus faecalis. Description: Antibacterial activity against vancomycin-susceptible Enterococcus faecalis JH2-2 challenged with ID90 bacterial size inoculum in Wistar rat assessed as infection at single administration of 2 to 3 g, po. In kind it is functional, organism-based. An outline of the steps: (§4)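 Female Wistar rats (180–200 g) with catheter-induced sterile aortic vegetations. 24 h after catheterization, drug is delivered i.v. by pump at changing flow rates to mimic human serum kinetics of a single 2–3 g oral dose. Rats are challenged i.v. with the ID90 at peak serum concentration. Vegetations are cultured 72 h after prophylaxis ends; sterile = no growth (detection ≥2 log10 CFU/g).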

Data set [14] concerns Enterococcus faecalis. Description: Antibacterial activity against vancomycin-resistant Enterococcus faecalis UCN41 challenged with ID90 bacterial size inoculum in Wistar rat assessed as infection at single administration of 2 to 3 g, po. In kind it is functional, organism-based. An outline of the steps:
as §2

Data set [15] deals with Enterococcus faecalis. Briefly: Antibacterial activity against vancomycin-resistant Enterococcus faecalis UCN41 challenged with 10 times ID90 bacterial size inoculum in Wistar rat assessed as infection at single administration of 600 mg, po. Format: functional, organism-based. An outline of the steps:
as §2

In data set [16] the test system is Enterococcus faecalis. Briefly: Antibacterial activity against vancomycin-susceptible Enterococcus faecalis 309 challenged with ID90 bacterial size inoculum in Wistar rat assessed as infection at single administration of 2 to 3 g, po. In kind it is functional, organism-based. In a few lines: as §4
The test system of data set [17] is Enterococcus faecalis. Briefly: Antibacterial activity against vancomycin-susceptible Enterococcus faecalis 309 challenged with 10 times ID90 bacterial size inoculum in Wistar rat assessed as infection at single administration of 2 to 3 g, po.
Data set [18] concerns Enterococcus faecalis. Briefly: Antibacterial activity against vancomycin-susceptible Enterococcus faecalis 1209 challenged with 10 times ID90 bacterial size inoculum in Wistar rat assessed as infection at single administration of 2 to 3 g, po.
Data set [19] in a line: Cmax in Enterococcus faecalis infected Wistar rat at single administration of 600 mg, po. Format: ADME, organism-based. On the set-up: dose 600 mg, route oral. The conditions noted are these: in vivo. An outline of the steps:
as §3

The nature of data set [20]: Cmax in Enterococcus faecalis infected Wistar rat at 600 mg, po two consecutive administration every 12 hrs. In kind it is ADME, organism-based. Set-up: dose 600 mg, route oral. The conditions noted are these: in vivo. In a few lines: as §3
A short description of data set [21]: Cmax in Enterococcus faecalis infected Wistar rat at 600 mg, po four consecutive administration every 12 hrs. In kind it is ADME, organism-based. On the set-up: dose 600 mg, route oral. The note with it: in vivo. In a few lines:
as §3

A short description of data set [22]: Tmax in Enterococcus faecalis infected Wistar rat at single administration of 600 mg, po. Format: ADME, organism-based. The note with it: in vivo. An outline of the steps: (§5)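 Female Wistar rats (180–200 g) with sterile aortic vegetations from a carotid catheter received drug 24 h later by pump at changing flow rates, mimicking human serum kinetics of 600 mg oral doses every 12 h. Serum levels were measured in groups of three to five rats by agar diffusion bioassay (S. aureus ATCC 29213 indicator; detection limit 3.12 mg/liter).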

Data set [23] in a line: Tmax in Enterococcus faecalis infected Wistar rat at 600 mg, po two consecutive administration every 12 hrs. Format: ADME, organism-based. The note with it: in vivo. In a few lines:
as §5

Data set [24] in a line: Tmax in Enterococcus faecalis infected Wistar rat at 600 mg, po four consecutive administration every 12 hrs. The conditions noted are these: in vivo. In kind it is ADME, organism-based. An outline of the steps:
as §5

Data set [25] has as its system Rattus norvegicus. Description: T>MIC in Enterococcus faecalis infected Wistar rat at single administration of 600 mg, po. Format: ADME, organism-based. The note with it: in vivo. In a few lines:
as §3

For data set [26], the system named is Rattus norvegicus. Briefly: T>MIC in Enterococcus faecalis infected Wistar rat at 600 mg, po two consecutive administration every 12 hrs. The note with it: in vivo. Format: ADME, organism-based. In a few lines: as §3
Data set [27] relates to Rattus norvegicus. Briefly: T>MIC in Enterococcus faecalis infected Wistar rat at 600 mg, po four consecutive administration every 12 hrs. In kind it is ADME, organism-based. The conditions noted are these: in vivo. In a few lines: as §3
[28] abbreviates: Enterococcus faecalis, 309, 24 h.
Setting [29] is: Enterococcus faecalis, 1209, 24 h.

Values after ≈ are worked out from the molar mass of the structure shown. Active and inactive are the calls of the source. The calls are words filed in the database; no cut-off is given here.

For the compound `CN[C@H](CC(C)C)C(=O)N[C@H]1C(=O)N[C@@H](CC(N)=O)C(=O)N[C@H]2C(=O)N[C@H]3C(=O)N[C@H](C(=O)N[C@H](C(=O)O)c4cc(O)cc(O)c4-c4cc3ccc4O)[C@H](O)c3ccc(c(Cl)c3)Oc3cc2cc(c3O[C@@H]2O[C@H](CO)[C@@H](O)[C@H](O)[C@H]2O[C@H]2C[C@](C)(N)[C@H](O)[C@H](C)O2)Oc2ccc(cc2Cl)[C@H]1O` [VANCOMYCIN], the minimal inhibitory concentration (MIC) in the data set with Enterococcus faecalis [1] (JH2-2, 24 h) was 1 µg/mL (≈ 0.69 µM); in the data set on Enterococcus faecalis [2] (UCN41, 24 h), greater than 256 µg/mL; against Enterococcus faecalis [3] (setting [28]), 4 µg/mL (≈ 2.76 µM); in the data set on Enterococcus faecalis [4] (setting [29]), 4 µg/mL (≈ 2.76 µM). The compound also yielded a Cmax in data set [5] of 37800 ng/mL. For the same compound, the Tmax in data set [6] was 0.5 h. The “T>MIC” value in the data set on Rattus norvegicus [7] worked out at 12 h. Also, the result with Enterococcus faecalis [8] was Active. Besides, in the data set with Enterococcus faecalis [9], the outcome was inactive.
For `CC1(C)S[C@@H]2[C@H](NC(=O)[C@H](N)c3ccc(O)cc3)C(=O)N2[C@H]1C(=O)O` [AMOXICILLIN], the MIC in the data set with Enterococcus faecalis [1] (JH2-2, 24 h) amounted to 0.25 µg/mL (≈ 0.684 µM); in the data set on Enterococcus faecalis [2] (UCN41, 24 h), 0.25 µg/mL (≈ 0.684 µM); against Enterococcus faecalis [3] (setting [28]), 0.5 µg/mL (≈ 1.37 µM); against Enterococcus faecalis [4] (setting [29]) it was 1 µg/mL (≈ 2.74 µM). Besides, in data set [10], the Cmax is 29400 ng/mL. Also, the Tmax in data set [11] worked out at 2 h. Moreover, the “T>MIC” value in the data set with Rattus norvegicus [12] turned out to be 12 h. Moreover, the outcome in the data set with Enterococcus faecalis [13], in the data set on Enterococcus faecalis [14], in the data set with Enterococcus faecalis [15], with Enterococcus faecalis [16], with Enterococcus faecalis [17] and with Enterococcus faecalis [18] was Active.
Consider GENTAMICIN, for which the MIC in the data set on Enterococcus faecalis [1] stood at 2 µg/mL; against Enterococcus faecalis [2], 1 µg/mL; with Enterococcus faecalis [3], 64 µg/mL; in the data set on Enterococcus faecalis [4], 16 µg/mL.
Regarding `CC(=O)NC[C@H]1CN(c2ccc(N3CCOCC3)c(F)c2)C(=O)O1` [LINEZOLID], the values for the Cmax in [19], in data set [20] and in data set [21] were 17500 ng/mL, 18600 ng/mL and 19300 ng/mL, respectively. In addition, the Tmax in data set [22], in [23] and in data set [24] was 1 h throughout. For the same compound, the “T>MIC” value stood at 12 h in the data set on Rattus norvegicus [25], 24 h with Rattus norvegicus [26] and 48 h in the data set with Rattus norvegicus [27]. Also, in the data set on Enterococcus faecalis [15], the result was inactive.
